NPY-Y1 PAM-ag = potentiators or agonists of human neuropeptide Y receptor Y1. actives 0.37% (n = 220,000). NPY-Y1 expressing cells, potentiator/agonist activation. P25929. activation, % at 3.6 µM; in the data active means activation above about 33%, passing the limit was not always enough;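 further: cells stimulated with NPY at EC10 then isoproterenol at EC100; 0% = low agonist plus stimulus and 100% = saturating agonist plus stimulus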
Target sequence (P25929 whole entry, looked up): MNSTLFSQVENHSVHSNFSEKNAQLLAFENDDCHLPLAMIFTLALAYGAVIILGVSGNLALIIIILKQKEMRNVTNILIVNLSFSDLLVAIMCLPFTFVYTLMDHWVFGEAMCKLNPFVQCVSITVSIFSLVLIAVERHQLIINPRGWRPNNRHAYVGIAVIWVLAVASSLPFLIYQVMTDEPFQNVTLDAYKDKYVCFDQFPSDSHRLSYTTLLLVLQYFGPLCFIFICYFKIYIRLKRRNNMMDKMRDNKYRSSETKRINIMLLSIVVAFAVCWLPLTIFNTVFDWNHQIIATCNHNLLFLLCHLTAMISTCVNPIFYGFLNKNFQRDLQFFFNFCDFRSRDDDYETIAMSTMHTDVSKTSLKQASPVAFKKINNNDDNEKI
NPY-Y1 antag = NPY-Y1 (human) receptor antagonism; actives 1% (n = 200,000); P25929; AID 1040; HEK293-CNG Y1 cells, membrane potential fluorescence; NPY at EC95, then isoproterenol; inhibition, % at 3.6 µM;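 active means inhibition above the campaign mean inhibition of all tested compounds plus 3 SD, cut at about 20% in these data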;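 further: 0% = DMSO wells given NPY plus isoproterenol and 100% = isoproterenol alone without NPY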
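Assay system: HEK293 Y1/CNG channel cell line; Doses: single compound dose of 3.6 µM, 0.4% DMSO; Timing: dye 3 h, compound 60 min room temperature, stimulation 45 min; Technique: Membrane-potential fluorescent dye readout; Measure: % inhibition of NPY effect.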
NPY-Y2 PAM-ag = human NPY-Y2 potentiation or agonism, primary screen; P49146; cells expressing NPY-Y2, potentiator/agonist read-out; activation, % at 3.6 µM; actives 0.45% (n = 220,000); AID 1359; in the data active means activation above about 27%;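 further: cells stimulated with NPY near EC25 plus isoproterenol at EC100; 0% = vehicle plus submaximal agonist and 100% = vehicle plus saturating agonist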
NPY-Y2 antag = NPY-Y2 (human) receptor antagonism. NPY-Y2 expressing cells, antagonist mode. inhibition, % at 2.7 µM. actives 0.99% (n = 140,000); in the data active means inhibition above about 17%;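 further: 0% = vehicle with agonist challenge and 100% = reference antagonist with challenge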
NPY1 antag ctr = counter-screen for NPY-Y2 antagonists: human NPY-Y1 antagonism | actives 19% (n = 710) | inhibition, % at 3.6 µM | shares compounds with NPY-Y2 antag | cell-based NPY-Y1 antagonism counterscreen; in the data active means inhibition above about 20%;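 further: cells challenged with NPY then isoproterenol with cAMP sensed through a CNG channel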
NPY-Y2 ant conf = human NPY-Y2 antagonism, confirmation. AID 1257. HEK293 NPY-Y2 CNG channel, membrane potential fluorescence. actives 32% (n = 710). inhibition, % at 2.8 µM. shares compounds with NPY-Y2 antag;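 active means mean inhibition of triplicate wells above the hit cutoff set in the primary screen, cut at about 17% in these data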;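 further: 0% = DMSO with NPY challenge and 100% = BIIE0246 high control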
Starred values were filed as active, the others as inactive; . = not tested or not shown. A selection: hits, their analogues and other compounds. The true share with any hit is near 1.9%.

SMILES	NPY-Y1 PAM-ag	NPY-Y1 antag	NPY-Y2 PAM-ag	NPY-Y2 antag	NPY1 antag ctr	NPY-Y2 ant conf
COC(=O)c1ccc(S(=O)(=O)NC(C)(C)C)n1C	17	.	1	.	.	.
Cc1ccc2nc(-c3ccc(NC(=S)NC(=O)C(C)C)cc3)sc2c1	51*	-1	13	-1	.	.
CC(C)OC(=O)c1ccc(NC(=O)Cn2c(-c3nonc3N)nc3ccccc32)cc1	-44	20	-15	18*	11	12
O=C(Nc1ccon1)c1ccc(S(=O)(=O)N2CCOCC2)cc1	-5	4	-14	.	.	.
CCN(CC)CC(O)COc1ccc2c(c1)c(C(C)=O)c(C)n2-c1ccccc1 (stereo not given)	-69	17	-35	17*	14	32*
O=C(CSCc1ccc(Cl)cc1)N/N=C/c1c(Cl)cccc1Cl	-1	3	3	17*	11	26*
Cc1ccc(-c2nnc3sc(C4COc5ccccc5O4)nn23)cc1 (stereo not given)	6	1	0	18*	19	15
Cc1ccc(CSc2nc3ccccc3c(=O)n2CCCC(=O)NCc2ccco2)cc1	12	1	-16	-1	.	.
Cc1ccc(/C=C/C(=O)N2CCc3ccccc3C2)cc1	-11	17	-20	24*	12	13
CCc1ccc(NC(=O)COC(=O)CN2C(=O)COc3ccccc32)cc1	5	0	-12	1	.	.
COC(=O)c1ccccc1NC(=O)Cn1c(-c2nonc2N)nc2ccccc21	-43	20	-13	39*	19	24*
CCCCn1c(SCC(=O)N2CCN(c3ccccc3)CC2)nc2ccsc2c1=O	-5	6	-4	20*	25*	14
Cc1ccc(OCCNc2ccc(C(F)(F)F)cc2[N+](=O)[O-])cc1	19	0	1	21*	20	17
CCCCn1c(SCC(=O)Nc2ccccc2C(F)(F)F)nc2ccsc2c1=O	24	12	16	29*	14	13
O=C(NCc1cccnc1)/C(=C\c1ccc(-c2ccc(Br)cc2)o1)S(=O)(=O)c1ccccc1	-57	12	-24	7	.	.
COc1ccc(C(=O)N/N=C/C2CC=CCC2)cc1OC (stereo not given)	2	3	-6	.	.	.
COc1ccc2c(c1OC)C(=O)OC2Nc1nc(-c2cccc([N+](=O)[O-])c2)cs1 (stereo not given)	-11	.	8	.	.	.
O=C(CN1C(=O)c2ccccc2C1=O)Nc1ccc(S(=O)(=O)N2CCOCC2)cc1	1	-2	0	.	.	.
O=C(NC(Nc1nc2ccc([N+](=O)[O-])cc2s1)(C(F)(F)F)C(F)(F)F)c1ccccc1Cl	55*	12	83*	24*	19	11
Nc1nn(-c2ccccc2)nc1C(=O)OCc1ccccc1	-32	.	-22	.	.	.
CCC(=O)Nc1c2c(nn1-c1ccc(F)cc1)CS(=O)C2 (stereo not given)	9	2	-7	2	.	.
CC(C)(C)NCC(O)COc1cccc2c1C[C@H](O)[C@H](O)C2 (stereo not given in full)	118*	-10	102*	2	.	.
C/C(CC1CC(COCC(C)C)OC1=O)=N\NC(N)=S (stereo not given)	-14	3	-10	27*	2	1
Cc1ccc(C(=O)c2cc([N+](=O)[O-])ccc2N2CCCCC2)c(C)c1	-28	30*	-20	22*	.	.
COc1cccc(Nc2nc(NCC3CCCO3)c3ccccc3n2)c1 (stereo not given)	-20	15	-5	24*	21*	14
SMILES	NPY-Y1 PAM-ag	NPY-Y1 antag	NPY-Y2 PAM-ag	NPY-Y2 antag	NPY1 antag ctr	NPY-Y2 ant conf
Cc1cc(C)cc(N(CC(=O)NC(C)(C)C)C(=O)CNC(=O)c2cccs2)c1	13	5	0	.	.	.
CC1CCC(NC(=O)CN2C(=O)C3CCCN3c3ncc(Cl)cc32)CC1 (stereo not given)	-18	29*	-11	6	.	.
Cc1cccc(NC(=O)c2ccccc2OCC(=O)N2CCCC2)c1C	3	-2	-10	.	.	.
CCn1c(Cn2nnc(-c3ccccc3)n2)nnc1SCC(=O)Nc1ccc(C(C)=O)cc1	46*	-20	47*	-9	.	.
CCN1CCN(S(=O)(=O)CC2(C)C3CCC2(C)C(=O)C3Br)CC1 (stereo not given)	-5	-2	-6	.	.	.
Cc1ccccc1Oc1cc(NC(=O)CCCn2nc(C)c([N+](=O)[O-])c2C)cc([N+](=O)[O-])c1	16	-6	22	1	.	.
CCc1cccc(CC)c1NC(=O)COC(=O)c1ccccc1-c1nc2ccccc2s1	-19	9	14	20*	14	21*
CCOC(=O)Cn1c(S(=O)(=O)Cc2ccccc2Cl)nc(-c2ccccc2)c1-c1ccccc1	-21	12	-22	24*	12	9
CN1CCN(c2ccc(NC(=O)c3ccc(-c4ccc(Br)cc4)o3)cc2)CC1	41*	0	32*	.	.	.
COc1ccccc1/C=C/C1(C(=O)NC2CCCC2)CC(=O)N1c1ccccc1 (stereo not given)	4	.	4	.	.	.
CCN=C1S/C(=C\c2cc(OCC)c(O)cc2Br)C(=O)N1CC	-28	15	7	27*	25*	43*
Cc1c(O)c(CN2CCCC2)cc2c3c(c(=O)oc12)CCC3	-6	-1	4	1	.	.
Cc1cccc(N2CCN(C(=O)C(Cc3ccccc3)n3cccc3)CC2)c1C (stereo not given)	-36	17	-12	26*	13	13
CCOC(=O)c1cc(-c2ccc(OC)cc2)nc2c1c(C)nn2CCC#N	-22	26*	-17	20*	.	.
O=C(CN1CCN(c2ccccc2O)CC1)Nc1ccc2c(c1)CCC2	-31	7	5	3	.	.
COc1ccc(N2CCN(Cc3nc4c(c(=O)n(C)c(=O)n4C)n3Cc3cccc(C)c3)CC2)cc1	2	-1	2	24*	3	3
N#C/C(=N\Nc1ccccc1)C(N)=S	1	.	2	.	.	.
CN(C)/C=C1\C(=O)N(C)N=C1C(F)(F)F	16	-1	5	.	.	.
CC(CC(=O)Nc1ncc([N+](=O)[O-])s1)c1ccccc1 (stereo not given)	17	-3	13	.	.	.
COc1ccc(C(=O)Nc2cccc(OC(=O)c3ccc(C)c(C)c3)c2)cc1	-24	11	-15	17*	23*	23*
CC(C)CCOc1ccc(C2=NNC(=O)CC2)cc1	-53	15	-16	42*	20*	41*
Cn1c(-c2sc3ccccc3c2Cl)n[nH]c1=S	-30	18	-26	17*	15	12

Source: PubChem
